Tested on: MS2 coat protein
Assay: apparent Kd, MS2 coat protein; higher = weaker binding; RNA-MaP array; FMN 200 µM where present
Outline: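 Each design was made on Illumina sequencing-chip clusters by stalled E. coli RNA polymerase and titrated with SNAP-549-labelled MS2 coat protein from 0.7 or 1.5 nM, doubling to 3 µM, in the absence and then the presence of constant ligand. The buffer was 100 mM Tris-HCl pH 7.5, 80 mM KCl, 4 mM MgCl2, BSA, DTT, yeast tRNA and Tween-20. The apparent Kd is the median of filtered per-cluster fits of binding curves, with green signal normalised to red-channel RNA signal and control-cluster median Fmax.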

[1] = designed as: OFF switch for flavin mononucleotide, no ligand
[2] = ligand present: flavin mononucleotide, designed as: OFF switch for flavin mononucleotide
[3] = designed as: ON switch for flavin mononucleotide, no ligand
[4] = ligand present: flavin mononucleotide, designed as: ON switch for flavin mononucleotide

Row | Sequence | apparent Kd [1] | apparent Kd [2] | apparent Kd [3] | apparent Kd [4]
1 | UGAGAUGUAGUAGGAUAUCAGGUUACAUGAGGAUCACCCAUGUUAGAUUGGUGGAUAGAUGUUGAUGAGAAGGACUUUUGAGUU | 63.5 nM | 100 nM | – | –
2 | AUUACGUCAGGAUAUCUGAUGUCUAACUUCGGUUAGACAUCAGAGAAGGGACAUGAGGAUCACCCAUGUAAUAG | 54.5 nM | 56.2 nM | – | –
3 | GUGCUCGUGUGAGGAUAUGCUGCCGGGUCGGCUGCAGAAGGUACUAUUAUACAUGAGGAUCACCCAUGUCGCUUUUCUCCGGUG | – | – | 45.6 nM | 44.9 nM
4 | GAAUGAGAGCAGGAUAUCUUAUAAUUGUAUGAAAGAGAAGGGCUCACAUGAGGAUCACCCAUGUGGUCCUAGAU | 42 nM | 299 nM | – | –
5 | UUAUCUCAUGAGAAGGACAUGAGGAUCACCCAUGUAGGAUAUCAUGGGUCAGUGGAAUUGAAUCUUCGGAUUCAAUAACUCUAC | – | – | 72.5 nM | 11.9 nM
6 | GCAUGCGUUCGAGGAUAUCGGUGAGAAACGGAACGAGAAGGCGAUAGAAUGUCUCAUCUUAUGAACAUGAGGAUCACCCAUGUA | – | – | 32.7 nM | 31.6 nM
7 | CAAAUUUGGUAAGGAUAUCCCACAUUAUUCUGACCCGUGCAAGCUACAUGAGGAUCACCCAUGUGGGAGAAGGUGCGUUAAAGA | 63 nM | 79 nM | – | –
8 | CCCAAACUUGGGCUUGGUGGUGCAUAGGAUAUGCUUGAACAUGAGGAUCACCCAUGUACAACUGUGCAGAAGGGUGCAGGGCAA | – | – | 40.9 nM | 18.6 nM
9 | GUAGCAUACCAAGGAUAUUCAGGGCUUGGAUAGACAUGAGGAUCACCCAUGUGGCGAAAGUCUAGGGAGAAGGUGGUAUGCUAC | – | – | 16 nM | 13.8 nM
10 | AGUGGGCUAGGAUAUCGAUGAACUCACAUGAGGAUCACCCAUGUGUCUUUGGUGGGCGCACGAGAAGGAGUAAGAU | 40.4 nM | 43.3 nM | – | –
11 | AUUAUUUCAUGAGGAUAUGGCACCUUAUUGGUGCCAGAAGGCAUGUCUAUUGACAUGAGGAUCACCCAUGUAUUAAAUUAUAUA | – | – | 621 nM | 45.3 nM
12 | CAAUUCCGAGGAUAUACAUGAGGAUCACCCAUGUCGGGCCUCAGCGUUUAGCGCCUCAGUAGAAGGCGGGUUUC | 28.3 nM | 34.8 nM | – | –
13 | ACAUGAGGAUCACCCAUGUAUUACAUGGUUAAGUUUAUUAACAGAAGGCGAAAUUACCACUUGGUCGAGGAUAUGUAUUCUAUU | 40.3 nM | 40.7 nM | – | –
14 | GCCUUAUCCGUCAGGAUAUACAGUUGUUAGUUGUUGUAGAAGGGACAUGAGGAUCACCCAUGUACAUUACAUUG | 21.2 nM | 22.6 nM | – | –
15 | GCAGGUUAAGUCAGGAUAUACCUAUGGAUACAUAGGUAGAAGGGACAUGAGGAUCACCCAUGUGUCUCGCCUGC | 87.8 nM | 148 nM | – | –
16 | AUAUCCUAGAUAGGAUAUACUGAGGUUGAAUGGGUAGAAGGAUCGUUAGGGUAGACUACAUGAGGAUCACCCAUGUUGUUUAUU | – | – | 43.1 nM | 40.1 nM
17 | AACUCGUCAGGAUAUGCGCGCAGUUGCUGCGCUUCGCCGUUGCAGAAGGGACAUGAGGAUCACCCAUGUAGGUC | 35.8 nM | 43.5 nM | – | –
18 | UAAUUUUUAGUAAGGAUAUCGGUCCCAAGGGACAACGAGAAGGUACAUGAGGAUCACCCAUGUGAUUAAAGAAU | 28.2 nM | 221 nM | – | –
19 | GAUCCACAUGAGGAUCACCCAUGUCAGGAUAUGAUACUAUGUACUUCGGUACAUAGUAUCAGAAGGGACAGAUC | 168 nM | 108 nM | – | –
20 | GGAGCACGCACAGGAUAUCCGGCGACGCUCGUCGGAGAAGGGUGACAUGAGGAUCACCCAUGUACGUGCAACUCAGUUUGAGAG | – | – | 43.6 nM | 36.1 nM
21 | GGGCCGUAGUAGAAGGGAUAUACGAUAGGUAUAUCAGGAUAUACAUGAGGAUCACCCAUGUUCUUACAGUGAUAGUCCUCCCUA | 28.4 nM | 65.8 nM | – | –
22 | UGGUACUAGGGAGGAUAUGGGAAGAUACAUGAGGAUCACCCAUGUUUAAGAAUGCCGAGAGGCAACUAGAAGGCCCUACUACCU | – | – | 294 nM | 20.6 nM
23 | GCGGCUCCUGACAUGAGGAUCACCCAUGUUUAAUUAUUAAAUCAGGAUAUCCUCUCGAAACGAGAGGAGAAGGGAUAAGCUGCU | – | – | 5.6 nM | 6.44 nM
24 | AGACUGAAGCAAGGAUAUUGUAAGGUUAAUGUACAAGAAGGUGCUGUUUAUGUCUCUUAACAUGAGGAUCACCCAUGUUUUGAA | – | – | 19.1 nM | 19.2 nM
25 | CGUAUGUCAGGAUAUGCGCGCGAUCAUUACACUCGGAAUUGGCAGAAGGGACAUGAGGAUCACCCAUGUGGCCC | 34.4 nM | 37.4 nM | – | –
26 | GUCGGGUGGGUAGGAUAUGGCUAUGUCUCAUUGCUAGAAGGACCAACUGCUACAUGAGGAUCACCCAUGUCGUAGUGCACCCGG | – | – | 149 nM | 27.5 nM
27 | UAUAUGUCAGGAUAUUAGUUGUGGACGAAUUUCACUUCUGCUGAGAAGGGACAUGAGGAUCACCCAUGUUCCUC | 15.4 nM | 16 nM | – | –
28 | GUCAGCUCGUGAGGAUAUACAACACUGCUUCGGCAGUGUAUUAAGAUCACAUGAGGAUCACCCAUGUAGAAGGCACGCGCUGAU | 12.9 nM | 292 nM | – | –

From the EternaBench riboswitch data
